Assay results as given in ChEMBL document CHEMBL5260806, “Hydrogen peroxide activated quinone methide precursors with enhanced DNA cross-linking capability and cytotoxicity towards cancer cells” (Eur J Med Chem, 2017).

What was measured:
ACHN [1] = assay: Anticancer activity against human ACHN cells assessed inhibition of cell growth after 48 hrs by CellTiter-Glo luminescent assay; format: functional, cell-based
Summary of the method: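 Renal lines grown in RPMI 1640 with 5% FBS and 2 mM L-glutamine, plated at 5,000–10,000 cells/well in 384-well plates and held 2–3 h at 37 °C, 5% CO2. Compounds were made as 20 mM DMSO stocks, given as ten 2-fold serial dilutions diluted 1:100 into cells, and incubated 48 h. Read-out was CellTiter-Glo luminescence after 10 min at room temperature.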

HT-29 = assay: Anticancer activity against human HT-29 cells assessed as cell growth inhibition at 10 uM incubated for 48 hrs by sulforhodamine B assay; format: functional; details: read-out: GI
Summary of the method: (§1)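 NCI-60 screen: cell lines grown in RPMI 1640 with 5% FBS and 2 mM L-glutamine, plated in 96-well plates at 5,000–40,000 cells/well depending on doubling time. Each line has one single-dose arm at 10 µM and one dose-response arm giving GI50.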

K562 = assay: Anticancer activity against human K562 cells assessed as cell growth inhibition at 10 uM incubated for 48 hrs by sulforhodamine B assay; format: functional; details: read-out: GI; summary of the method: as §1
OVCAR-8 = assay: Anticancer activity against human OVCAR-8 cells assessed as cell growth inhibition incubated for 48 hrs by sulforhodamine B assay; format: functional
Summary of the method: (§2)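 NCI DTP 60-cell-line screen run at National Cancer Institute. Cells grown in RPMI 1640 with 5% fetal bovine serum and 2 mM L-glutamine, seeded at 5,000–40,000 cells/well depending on doubling time. Single-dose screen at 10 µM gives growth percentage; dose-response series gives GI50.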

SK-MEL-5 = assay: Anticancer activity against human SK-MEL-5 cells assessed as cell growth inhibition incubated for 48 hrs by sulforhodamine B assay; format: functional; summary of the method: as §2
NCI-H460 = assay: Anticancer activity against human NCI-H460 cells assessed as cell growth inhibition at 10 uM incubated for 48 hrs by sulforhodamine B assay; format: functional; details: read-out: GI; summary of the method: as §2
HOP-92 = assay: Anticancer activity against human HOP-92 cells assessed as cell growth inhibition incubated for 48 hrs by sulforhodamine B assay; format: functional; summary of the method: as §1
786-0 = assay: Anticancer activity against human 786-0 cells assessed as cell growth inhibition incubated for 48 hrs by sulforhodamine B assay; format: functional; summary of the method: as §1
UACC-62 = assay: Anticancer activity against human UACC-62 cells assessed as cell growth inhibition incubated for 48 hrs by sulforhodamine B assay; format: functional
DU-145 = assay: Anticancer activity against human DU-145 cells assessed as cell growth inhibition incubated for 48 hrs by sulforhodamine B assay; format: functional; summary of the method: as §1
SR [2] = assay: Anticancer activity against human SR cells assessed as cell growth inhibition incubated for 48 hrs by sulforhodamine B assay; format: functional
A549 [3] = assay: Anticancer activity against human A549 cells assessed as cell growth inhibition at 10 uM incubated for 48 hrs by sulforhodamine B assay; format: functional; details: read-out: GI; summary of the method: as §1
OVCAR-4 = assay: Anticancer activity against human OVCAR-4 cells assessed as cell growth inhibition incubated for 48 hrs by sulforhodamine B assay; format: functional; summary of the method: as §2
A498 [4] = assay: Anticancer activity against human A498 cells assessed as cell growth inhibition at 10 uM incubated for 48 hrs by sulforhodamine B assay; format: functional; details: read-out: GI; summary of the method: as §1
NCI-H322M = assay: Anticancer activity against human NCI-H322M cells assessed as cell growth inhibition incubated for 48 hrs by sulforhodamine B assay; format: functional; summary of the method: as §2
HL-60 = assay: Anticancer activity against human HL-60 cells assessed as cell growth inhibition at 10 uM incubated for 48 hrs by sulforhodamine B assay; format: functional; details: read-out: GI; summary of the method: as §1
COLO 205 [5] = assay: Anticancer activity against human COLO 205 cells assessed as cell growth inhibition at 10 uM incubated for 48 hrs by sulforhodamine B assay; format: functional; details: read-out: GI; summary of the method: as §1
RXF 393 [6] = assay: Anticancer activity against human RXF 393 cells assessed as cell growth inhibition at 10 uM incubated for 48 hrs by sulforhodamine B assay; format: functional; details: read-out: GI; summary of the method: as §2
SR [7] = assay: Anticancer activity against human SR cells assessed as cell growth inhibition at 10 uM incubated for 48 hrs by sulforhodamine B assay; format: functional; details: read-out: GI
HCT-116 = assay: Anticancer activity against human HCT-116 cells assessed as cell growth inhibition incubated for 48 hrs by sulforhodamine B assay; format: functional; summary of the method: as §1
UO-31 = assay: Anticancer activity against human UO-31 cells assessed as cell growth inhibition incubated for 48 hrs by sulforhodamine B assay; format: functional
TK-10 [8] = assay: Anticancer activity against human TK-10 cells assessed as cell growth inhibition at 10 uM incubated for 48 hrs by sulforhodamine B assay; format: functional; details: read-out: GI
A498 [9] = assay: Anticancer activity against human A498 cells assessed as cell growth inhibition incubated for 48 hrs by sulforhodamine B assay; format: functional; summary of the method: as §1
RXF 393 [10] = assay: Anticancer activity against human RXF 393 cells assessed as cell growth inhibition incubated for 48 hrs by sulforhodamine B assay; format: functional; summary of the method: as §2
TK-10 [11] = assay: Anticancer activity against human TK-10 cells assessed inhibition of cell growth after 48 hrs by CellTiter-Glo luminescent assay; format: functional, cell-based; details: TK-10, 48 h
Summary of the method: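 Renal lines grown in RPMI 1640 with 5% FBS and 2 mM L-glutamine, seeded into 384-well plates at 5,000–10,000 cells/well, held 2–3 h at 37 °C, 5% CO2. DMSO stocks (20 mM) serially halved ten times and added at 1:100. Cells exposed 48 h at 37 °C; CellTiter-Glo added, 10 min at room temperature, luminescence read.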

OVCAR-3 = assay: Anticancer activity against human OVCAR-3 cells assessed as cell growth inhibition incubated for 48 hrs by sulforhodamine B assay; format: functional; summary of the method: as §2
SF-268 = assay: Anticancer activity against human SF-268 cells assessed as cell growth inhibition incubated for 48 hrs by sulforhodamine B assay; format: functional; summary of the method: as §2
A549 [12] = assay: Anticancer activity against human A549 cells assessed as cell growth inhibition incubated for 48 hrs by sulforhodamine B assay; format: functional; summary of the method: as §1
HCC 2998 [13] = assay: Anticancer activity against human HCC 2998 cells assessed as cell growth inhibition incubated for 48 hrs by sulforhodamine B assay; format: functional; summary of the method: as §1
DNA = assay: Induction of [32P]-labeled 49-mer oligonucleotide duplex DNA 25 (unknown origin) interstrand cross-linking at 2 mM for 24 hrs without H2O2 by PAGE; format: functional
COLO 205 [14] = assay: Anticancer activity against human COLO 205 cells assessed as cell growth inhibition incubated for 48 hrs by sulforhodamine B assay; format: functional; summary of the method: as §1
HCC 2998 [15] = assay: Anticancer activity against human HCC 2998 cells assessed as cell growth inhibition at 10 uM incubated for 48 hrs by sulforhodamine B assay; format: functional; details: read-out: GI; summary of the method: as §1
MDA-MB-468 [16] = assay: Anticancer activity against human MDA-MB-468 cells assessed as cell growth inhibition incubated for 48 hrs by sulforhodamine B assay; format: functional; summary of the method: as §2
MDA-MB-468 [17] = assay: Anticancer activity against human MDA-MB-468 cells assessed as cell growth inhibition at 10 uM incubated for 48 hrs by sulforhodamine B assay; format: functional; details: read-out: GI; summary of the method: as §2
T47D = assay: Anticancer activity against human T47D cells assessed as cell growth inhibition at 10 uM incubated for 48 hrs by sulforhodamine B assay; format: functional; details: read-out: GI
ACHN [18] = assay: Anticancer activity against human ACHN cells assessed as cell growth inhibition at 10 uM incubated for 48 hrs by sulforhodamine B assay; format: functional; details: read-out: GI; summary of the method: as §1
CCRF-CEM = assay: Anticancer activity against human CCRF-CEM cells assessed as cell growth inhibition at 10 uM incubated for 48 hrs by sulforhodamine B assay; format: functional; details: read-out: GI; summary of the method: as §1
HCT-15 = assay: Anticancer activity against human HCT-15 cells assessed as cell growth inhibition at 10 uM incubated for 48 hrs by sulforhodamine B assay; format: functional; details: read-out: GI; summary of the method: as §1

COc1cc(CBr)c(B2OC(C)(C)C(C)(C)O2)c(CBr)c1
2000 nM: GI50 (OVCAR-8) | GI50 (SK-MEL-5) | GI50 (HOP-92) | GI50 (786-0) | GI50 (UACC-62) | GI50 (DU-145) | GI50 (SR [2]) | GI50 (OVCAR-4) | GI50 (NCI-H322M) | GI50 (HCT-116) | GI50 (UO-31) | GI50 (A498 [9]) | GI50 (RXF 393 [10]) | GI50 (OVCAR-3) | GI50 (SF-268) | GI50 (A549 [12]) | GI50 (HCC 2998 [13]) | GI50 (COLO 205 [14]) | GI50 (MDA-MB-468 [16])
20000 nM: IC50 (ACHN [1])
0%: Activity (DNA)
< 50%: inhibition of growth at 10 µM (HT-29) | inhibition of growth at 10 µM (K562) | inhibition of growth at 10 µM (NCI-H460) | inhibition of growth at 10 µM (A549 [3]) | inhibition of growth at 10 µM (A498 [4]) | inhibition of growth at 10 µM (HL-60) | inhibition of growth at 10 µM (COLO 205 [5]) | inhibition of growth at 10 µM (RXF 393 [6]) | inhibition of growth at 10 µM (SR [7]) | inhibition of growth at 10 µM (TK-10 [8]) | inhibition of growth at 10 µM (HCC 2998 [15]) | inhibition of growth at 10 µM (MDA-MB-468 [17]) | inhibition of growth at 10 µM (T47D) | inhibition of growth at 10 µM (ACHN [18]) | inhibition of growth at 10 µM (CCRF-CEM) | inhibition of growth at 10 µM (HCT-15)
16200 nM: IC50 (TK-10 [11])
